Most compounds without a hit are left out; they make up all but 2.3% or so of the library.
NR2E3 ag-1 – agonists of human nuclear receptor NR2E3 | actives 0.12% (n = 320,000) | GST-NR2E3/biotin-RetCOR TR-FRET, 1536-well | inhibition of corepressor binding, % at 4.78 µM | AID 2300;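 active means percent inhibition above the cutoff of mean plus 3 SD of all tested compounds, set per screening campaign, cut at about 20% in these data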
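Test system – NR2E3–RetCOR corepressor complex · Quantity – NR2E3 fusion 1.35 nM · Buffer or medium – Tris pH 7.5 · Incubation – Compound–protein incubation for 5 h at 4 °C · Technique – TR-FRET, Eu(K)-anti-GST donor, streptavidin-D2 acceptor, ex 340, em 617/671 nm · Evaluation – percent inhibition of 671/617 nm emission ratio versus biotin and DMSO controls · Plate – 1536-well format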
NR2E3 ag-2 – activates human NR2E3 receptor. Q9Y5X4. CHO-S Gal4-NCOR/VP16-NR2E3 two-hybrid, luciferase. inhibition of corepressor binding, % at 3.98 µM. actives 0.35% (n = 360,000). AID 602229;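 active means inhibition above the mean of all tested compounds plus 3 SD, cut at about 70% in these data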;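 further: higher means lower luciferase signal from less NR2E3 corepressor binding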
GalR3 antagonist – antagonists of human GalR3; inhibition, % at 3 µM; AID 651719; actives 0.44% (n = 360,000); HEK293 GalR3-CNG cAMP membrane potential fluorescence; galR3 body fused to GalR1 C-terminus;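 active means inhibition above the screen-wide average plus 3 SD, cut at about 13% in these data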;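 further: forskolin and galanin both at EC90 stimulate the cells; cAMP rise reported by CNG channel membrane potential dye signal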
CHT PAM – allosteric activators of human choline transporter CHT | CHT-expressing cells, membrane potential dye, choline EC20; active compounds read high; LV-AA mutant CHT in HEK293 cells | B-score at 10 µM | actives 0.49% (n = 310,000) | AID 488977 | Q9GZV3;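 active means initial fluorescence not abnormally high and integrated response B-score, plate-corrected, over 3 SD above library mean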
Target sequence (Q9GZV3 whole entry, looked up): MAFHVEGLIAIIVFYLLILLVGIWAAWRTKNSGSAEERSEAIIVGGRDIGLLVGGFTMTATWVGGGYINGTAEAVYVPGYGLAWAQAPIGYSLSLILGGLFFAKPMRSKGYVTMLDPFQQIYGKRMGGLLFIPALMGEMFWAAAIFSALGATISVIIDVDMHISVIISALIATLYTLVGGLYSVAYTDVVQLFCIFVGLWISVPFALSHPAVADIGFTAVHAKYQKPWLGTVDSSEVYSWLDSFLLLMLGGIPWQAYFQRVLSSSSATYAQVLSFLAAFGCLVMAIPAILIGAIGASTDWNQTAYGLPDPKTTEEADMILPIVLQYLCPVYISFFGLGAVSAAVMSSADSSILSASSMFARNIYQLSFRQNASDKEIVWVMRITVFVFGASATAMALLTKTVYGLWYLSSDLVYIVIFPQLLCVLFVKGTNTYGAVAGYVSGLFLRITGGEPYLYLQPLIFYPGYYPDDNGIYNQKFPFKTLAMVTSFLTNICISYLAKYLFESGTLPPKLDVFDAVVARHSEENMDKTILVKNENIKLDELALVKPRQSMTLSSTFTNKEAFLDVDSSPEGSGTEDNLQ
CHT inh – inhibits the human high affinity choline transporter; Q9GZV3; CHT-expressing cells, membrane potential dye, choline response; active compounds read low; B-score at 10 µM; actives 0.86% (n = 310,000); AID 488975;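 active means B-score over 3 SD under the library average, and starting fluorescence ratio not unusually high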;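 further: choline stimulus applied at its EC90 after an EC20 pre-addition; B-score computed on integrated fluorescence ratio after choline addition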
COUP-TFII inh – blocks human COUP-TFII nuclear receptor. P24468. HEK293T NGFI-A luciferase reporter, luminescence. inhibition, % at 8.6 µM. actives 0.7% (n = 370,000). AID 686940;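 active means inhibition above a per-plate cutoff, mean inhibition of test wells between control levels plus 3 SD, cut at about 38% in these data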;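 further: cells cotransfected with COUP-TFII expression vector driving the NGFI-A reporter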
GalR3 conf – GalR3 (human) antagonism, confirmation; shares compounds with GalR3 antagonist; HEK293 GalR3 CNG cAMP biosensor, membrane potential fluorescence; galR3 fused to GalR1 carboxy tail; challenged with forskolin and galanin at EC90; inhibition, % at 3 µM; actives 59% (n = 1,600); AID 652245;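 active means inhibition above the primary screen's cutoff, the mean inhibition of all screened compounds plus 3 SD, cut at about 13% in these data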
CNG parental – counter-screen for GalR3 antagonists: nonspecific agonists in parental HEK-CNG cells; activation, % at 3 µM; shares compounds with GalR3 antagonist; HEK293-CNG parental cells, cAMP membrane potential fluorescence; normalised: DMSO wells 0%, forskolin wells 100%; actives 10% (n = 1,600); in the data active means activation above about 1.3%
Hits are given with their value; . = inactive; / = no result given.

SMILES | NR2E3 ag-1 | NR2E3 ag-2 | GalR3 antagonist | CHT PAM | CHT inh | COUP-TFII inh | GalR3 conf | CNG parental
COc1ccc(/C=N/NC(=O)C(C)Sc2ccccn2)cc1[N+](=O)[O-] (stereo not given) | . | . | 19.3 | . | . | . | . | .
O=C(CN(CCc1ccccc1)S(=O)(=O)c1ccc(Cl)cc1)N/N=C/c1ccc2c(c1)OCO2 | . | . | 13.2 | . | . | . | . | 1.9
O=C(CSc1nc2ccccc2o1)Nc1ccc(N2CCOCC2)c(Cl)c1 | . | . | 92 | . | . | . | 109 | .
Cc1cc(C)n(C(=O)COc2ccc(Cl)cc2Cl)n1 | . | . | 14 | . | . | . | 16 | .
CCCCOCCCNC(=O)C[C@H]1C[C@@]2(C(=O)OC)C(=C[C@H](C3CCCC3)O[C@@H]2C)N(Cc2cccc3ccccc23)C1=O | / | / | / | / | / | . | / | /
Cc1cc(C#N)c(C)c(SCc2[nH]nc3c2C(c2ccccc2)C(C#N)=C(N)O3)n1 (stereo not given) | . | . | 27 | . | . | . | . | .
COCCN(Cc1cc2cc(C)ccc2[nH]c1=O)S(=O)(=O)c1ccc(Cl)cc1 | . | . | 73.5 | . | . | . | . | .
Cc1ccc2c(c1)-c1c(cnn1CC(=O)NCCc1ccc(Cl)cc1)CO2 | / | / | / | / | / | . | / | /
Cc1[nH]nc2c1C(c1ccc(F)cc1)C(C#N)=C(N)O2 (stereo not given) | . | . | . | . | . | . | / | /
N/C(=N\NS(=O)(=O)c1ccc(Cl)cc1)c1ccccn1 | . | . | 13.8 | . | . | . | . | .
O=S(=O)(Nc1nc2ccccc2nc1NCC1CCCO1)c1ccccc1 (stereo not given) | . | . | . | . | . | . | / | /
CN(CCc1ccccn1)C(=O)CCC1CCCN(C(=O)c2cscn2)C1 (stereo not given) | . | . | . | . | . | . | / | /
O=S1(=O)CC2c3ccc(F)cc3CN2CN1CCc1ccccc1 (stereo not given) | / | / | / | / | / | . | / | /
O=C(Cc1ccc(F)cc1)c1ccc(O)cc1O | . | . | . | . | . | . | / | /
O=C(Nc1ccccc1)C1=C[C@H](c2csc3ccccc23)C[C@H](OCc2ccc(CO)cc2)O1 | . | . | . | . | . | . | / | /
NCCCC[C@H](NC(=O)C1CCNCC1)c1nnc([C@@H](N)Cc2ccc(O)cc2)o1 | . | . | / | . | . | . | . | .
COc1ccc2[nH]c(O)c(N=NC(=N)N)c2c1 | . | . | 14.3 | . | . | . | . | .
Cc1cc(C)n2nc(C(=O)NCc3ccccc3)nc2n1 | . | . | / | . | . | . | . | .
CCCC[C@H]1C2CC(OC(=O)Nc3ccccc3)C(C2)[C@H]2CCCCN21 (stereo not given in full) | / | / | / | / | / | . | / | /
CCOc1cc(/C=C2\CCC/C(=C\c3cc(Cl)c(O)c(OCC)c3)C2=O)cc(Cl)c1O | . | . | 24.1 | . | . | . | 53.5 | .
CC(C)(C)N1C(=O)[C@H]2[C@@H](c3ccc(Br)cc3)N3C(=O)N(c4ccccc4)C(=O)[C@@]3(Cc3ccccc3)[C@H]2C1=O | . | . | / | . | . | . | . | .
CCC(C)c1ccc(OCC(=O)Nc2ccc(CN3CCOCC3)cc2)cc1 (stereo not given) | / | . | 18 | . | . | . | . | .
COc1cccc(-c2nnc3sc(-c4ccc(Br)o4)nn23)c1 | / | / | / | / | / | . | / | /
O=c1c2cc3ccccc3nc2ncn1CCc1ccc(Cl)cc1 | / | / | . | / | / | . | / | /
COCCn1c(C)cc(C(=O)CSc2ccc3ccccc3n2)c1C | . | . | . | . | . | . | / | /
SMILES | NR2E3 ag-1 | NR2E3 ag-2 | GalR3 antagonist | CHT PAM | CHT inh | COUP-TFII inh | GalR3 conf | CNG parental
Cc1ccc(S(=O)(=O)NNC(=O)c2ccoc2C)cc1 | . | . | . | . | . | . | / | /
CCOC(=O)CCCCC(=O)c1[nH]c(=O)[nH]c1CSc1nnc2c3ccccc3n(C(C)C)c2n1 | . | . | 31.4 | . | . | . | 17.6 | .
COCCCNC(=O)C[C@H]1C[C@@]2(C(=O)OC)C(=C[C@H](COCc3ccccc3)O[C@@H]2C)N(Cc2ccc(Cl)cc2Cl)C1=O | / | / | / | / | / | . | / | /
C=CCN1[C@H](C)COc2cc(N3CCSCC3)ccc2S1(=O)=O | / | / | / | / | / | . | / | /
Cc1cc(C)c(C#N)c(SCc2[nH]nc3c2C(c2ccc(F)cc2)C(C#N)=C(N)O3)n1 (stereo not given) | . | . | 18 | . | . | . | 39 | 4.4
COC(=O)[C@H](CC(C)C)N1Cc2nnn(CC3CCCCC3)c2-c2ccccc2S1(=O)=O | / | / | / | / | / | . | / | /
CCNC(=O)NC(=O)C(C)Oc1ccc(C(=O)OC)cc1 (stereo not given) | . | . | 20 | . | . | . | . | .
CC1Oc2ccccc2C=C1/C=N/Nc1ccc(C(=O)O)cc1 (stereo not given) | . | . | 14 | . | . | . | 14 | .
COC(=O)c1cc(-c2ccc(F)cc2OCc2ccccc2)c(=O)n2c1CCC2 | / | / | / | / | / | . | / | /
Nc1cnn(C2OC(CO)C(O)C2O)c(=O)n1 (stereo not given) | . | . | 21.2 | . | . | . | . | .
CC(=O)c1c(C)[nH]c(C(=O)N2CCc3ccccc32)c1C | . | . | . | . | . | . | / | /
C/C=C/C(=O)N1CCC(C(=O)NCC2COc3ccccc3O2)CC1 (stereo not given) | / | / | / | / | / | . | / | /
CCOc1ccc(-n2c(SCc3ccc([N+](=O)[O-])cc3)nnc2-c2ccccc2)cc1 | . | . | 69.6 | . | . | . | 72.0 | 1.3
COc1ccc(OC)c(S(=O)(=O)N2CCCCC2C(=O)N2CCN(c3ccc(F)cc3)CC2)c1 (stereo not given) | / | / | / | / | / | . | / | /
COc1ccccc1NC(=O)CCCc1nc(-c2ccc(OC)c(OC)c2)no1 | . | . | 23 | . | . | . | 16 | .
COc1ccc(CCNC(=O)c2cccnc2SC)cc1 | . | . | 13 | . | . | . | 27 | .
COc1ccccc1OCC(=O)NCCC1=CCCCC1 | . | . | / | . | . | . | . | .
COc1ccc(CCNC(=O)c2csc3c2CCCC3)cc1OC | . | . | 13 | . | . | . | . | .
FC(F)(F)c1nnc(Nc2ccc(Cl)cc2)s1 | . | . | . | . | . | . | / | /
C#Cc1ccc([C@@H]2C=C(C(=O)Nc3ccccc3)O[C@H](OCC)[C@H]2CCCO)cc1 | . | . | / | . | . | . | . | .
Cc1nc(C)n(CCNS(=O)(=O)c2ccc(C)c(C)c2)n1 | . | . | 18 | . | . | . | . | .
CCOC(=O)C1CCN(C2CCN(Cc3nc(-c4ccccc4)no3)CC2)CC1 | . | . | 13 | . | . | . | . | .
CC(C)c1ccc(/C=C/C(=O)NC(=S)Nc2ccc(CN3CCOCC3)cc2)cc1 | . | . | 46 | . | . | . | 75 | 22
